Test results published in ChEMBL document CHEMBL4184325, “Discovery of 4,7-Diamino-5-(4-phenoxyphenyl)-6-methylene-pyrimido[5,4- b]pyrrolizines as Novel Bruton's Tyrosine Kinase Inhibitors” (J Med Chem, 2018).
pIC50: −log10 of the molar value. Activity calls are given as the source filed them. No cut-off for these calls is given here.

Columns and labels:
[1] = Tmax in rat at 3 mg/kg, po; assay type: ADME, organism-based; settings: in vivo
Outline: (§1)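 Rats were given compound at 1 mg/kg iv or 3 mg/kg po. Vehicle was DMSO, Tween 80 and normal saline. Values are the average of three determinations.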

[2] = target: Platelet-derived growth factor receptor beta (Homo sapiens, UniProt P09619); assay: Inhibition of recombinant human PDGFR-beta using Poly(Glu, Tyr) 4:1 as substrate after 1 hr by ELISA
[3] = Drug metabolism in mouse liver microsomes assessed as (S)-N-(4-amino-5-(4-(4-hydroxyphenoxy)phenyl)-6-methylene-7,8-dihydro-6H-pyrimido[5,4-b]pyrrolizin-7-yl)acrylamide formation after 3 hrs; assay type: ADME, microsome
[4] = test system: TMD8; assay: Induction of apoptosis in human TMD8 cells assessed as late apoptotic cells at 100 nM after 72 hrs by Annexin-FITC/propidium iodide staining-based flow cytometric method (reference value: 3.2%); assay type: functional
[5] = Drug metabolism in rat liver microsomes assessed as (S,E)-N-(4-amino-6-methylene-5-(4-phenoxyphenyl)-7,8-dihydro-6H-pyrimido[5,4-b]pyrrolizin-7-yl)-3-hydroxyacrylamide formation after 3 hrs; assay type: ADME, microsome
[6] = Drug metabolism in rat liver microsomes assessed as N-((S)-4-amino-6-methylene-5-(4-phenoxyphenyl)-7,8-dihydro-6H-pyrimido[5,4-b]pyrrolizin-7-yl)-2,3-dihydroxypropanamide formation after 3 hrs; assay type: ADME, microsome
[7] = test system: Rattus norvegicus; assay: Oral bioavailability in rat at 3 mg/kg; assay type: ADME, organism-based; settings: in vivo; outline: as §1
[8] = target: T1, Tyrosine-protein kinase ITK/TSK (Homo sapiens, UniProt Q08881); assay: Inhibition of recombinant human ITK using Poly(Glu, Tyr) 4:1 as substrate after 1 hr by ELISA
T1 sequence (Q08881 whole entry): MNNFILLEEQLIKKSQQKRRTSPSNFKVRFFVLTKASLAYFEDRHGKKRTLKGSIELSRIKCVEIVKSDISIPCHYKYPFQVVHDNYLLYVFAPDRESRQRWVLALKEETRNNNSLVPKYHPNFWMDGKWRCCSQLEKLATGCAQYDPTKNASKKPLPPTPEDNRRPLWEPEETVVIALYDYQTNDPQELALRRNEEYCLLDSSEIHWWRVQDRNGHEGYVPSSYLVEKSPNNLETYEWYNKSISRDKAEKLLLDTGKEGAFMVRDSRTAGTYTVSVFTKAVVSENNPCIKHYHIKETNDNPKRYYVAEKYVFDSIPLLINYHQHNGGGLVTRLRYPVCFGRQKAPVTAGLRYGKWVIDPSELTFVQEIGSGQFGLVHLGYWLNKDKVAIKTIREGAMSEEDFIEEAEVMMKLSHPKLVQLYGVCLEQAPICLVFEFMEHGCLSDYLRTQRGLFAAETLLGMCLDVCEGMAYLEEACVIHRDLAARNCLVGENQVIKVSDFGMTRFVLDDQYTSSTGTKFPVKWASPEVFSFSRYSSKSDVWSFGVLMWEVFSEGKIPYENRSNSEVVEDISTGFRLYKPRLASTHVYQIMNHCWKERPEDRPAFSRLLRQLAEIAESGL
Outline: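 Kinase activity was measured by ELISA on wells precoated with 20 µg/mL poly(Glu,Tyr) 4:1. Enzyme was incubated with compound in 50 mM HEPES pH 7.4, 20 mM MgCl2, 0.1 mM MnCl2, 0.2 mM Na3VO4, 1 mM DTT with 5 µM ATP at 37 °C for 1 h. Phosphotyrosine was detected with PY99 antibody, HRP secondary and OPD, read at A492. IC50 is the mean of duplicates.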

[9] = test system: TMD8; assay: Induction of apoptosis in human TMD8 cells assessed as early apoptotic cells at 10 nM after 72 hrs by Annexin-FITC/propidium iodide staining-based flow cytometric method (reference value: 7.98%); assay type: functional
[10] = test system: TMD8; assay: Induction of apoptosis in human TMD8 cells after 72 hrs by Annexin-FITC/propidium iodide staining-based flow cytometric method; assay type: functional, cell-based
[11] = test system: TMD8; assay: Cell cycle arrest in human TMD8 cells assessed as accumulation at G2 phase at 1 nM after 48 hrs by propidium iodide staining-based flow cytometric method (reference value: 14.53%); assay type: functional
[12] = test system: Mus musculus; assay: Toxicity in CB17 SCID nude mouse xenografted with human TMD8 cells assessed as change in body weight at 5 mg/kg, po qd administered for 13 consecutive days measured during compound dosing; assay type: organism-based; settings: in vivo
Outline: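 Female CB-17 SCID mice, 4-5 weeks old, were inoculated subcutaneously in the right axilla with about 2×10^6 TMD8 cells. At ~100-200 mm³ they were randomized (n = 6/group) and dosed orally once daily: vehicle for 13 days, 5 mg/kg/day for 13 days, 15 mg/kg/day for 17 days.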

[13] = Drug metabolism in rat liver microsomes assessed as (S)-4-(4-(4,7-diamino-6-methylene-7,8-dihydro-6H-pyrimido[5,4-b]pyrrolizin-5-yl)phenoxy)phenol formation after 3 hrs; assay type: ADME, microsome
[14] = Drug metabolism in mouse liver microsomes assessed as (S,E)-N-(4-amino-6-methylene-5-(4-phenoxyphenyl)-7,8-dihydro-6H-pyrimido[5,4-b]pyrrolizin-7-yl)-3-hydroxyacrylamide formation after 3 hrs; assay type: ADME, microsome
[15] = test system: Rattus norvegicus; assay: Volume of distribution at steady state in rat at 1 mg/kg, iv; assay type: ADME, organism-based; settings: in vivo; outline: as §1
[16] = test system: TMD8; assay: Antiproliferative activity against human TMD8 cells xenografted in CB17 SCID nude mouse assessed as decrease in Ki-67 expression at 15 mg/kg, […] by […] immunohistochemical analysis; assay type: functional, organism-based
[17] = Drug metabolism in human liver microsomes assessed as N-((S)-4-amino-6-methylene-5-(4-phenoxyphenyl)-7,8-dihydro-6H-pyrimido[5,4-b]pyrrolizin-7-yl)-2,3-dihydroxypropanamide formation after 3 hrs; assay type: ADME, microsome
[18] = Drug metabolism in human liver microsomes assessed as (S,E)-N-(4-amino-6-methylene-5-(4-phenoxyphenyl)-7,8-dihydro-6H-pyrimido[5,4-b]pyrrolizin-7-yl)-3-hydroxyacrylamide formation after 3 hrs; assay type: ADME, microsome
[19] = test system: TMD8; assay: Antiproliferative activity against human TMD8 cells after 72 hrs by MTT assay; assay type: functional, cell-based; settings: TMD8, 72 h
Outline: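 Cells grown in RPMI-1640 with FBS at 37 °C, 5% CO2. Seeded and grown 2 h, then treated with various concentrations in PBS solution, each in triplicate, and cultured a further 72 h. Viability read by MTT. IC50 from the Logit method, given as mean ± SD of three independent determinations.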

[20] = test system: TMD8; assay: Cell cycle arrest in human TMD8 cells assessed as accumulation at S phase at 1 nM after 48 hrs by propidium iodide staining-based flow cytometric method (reference value: 34.15%); assay type: functional

Platelet-derived growth factor receptor beta, sequence (P09619 whole entry): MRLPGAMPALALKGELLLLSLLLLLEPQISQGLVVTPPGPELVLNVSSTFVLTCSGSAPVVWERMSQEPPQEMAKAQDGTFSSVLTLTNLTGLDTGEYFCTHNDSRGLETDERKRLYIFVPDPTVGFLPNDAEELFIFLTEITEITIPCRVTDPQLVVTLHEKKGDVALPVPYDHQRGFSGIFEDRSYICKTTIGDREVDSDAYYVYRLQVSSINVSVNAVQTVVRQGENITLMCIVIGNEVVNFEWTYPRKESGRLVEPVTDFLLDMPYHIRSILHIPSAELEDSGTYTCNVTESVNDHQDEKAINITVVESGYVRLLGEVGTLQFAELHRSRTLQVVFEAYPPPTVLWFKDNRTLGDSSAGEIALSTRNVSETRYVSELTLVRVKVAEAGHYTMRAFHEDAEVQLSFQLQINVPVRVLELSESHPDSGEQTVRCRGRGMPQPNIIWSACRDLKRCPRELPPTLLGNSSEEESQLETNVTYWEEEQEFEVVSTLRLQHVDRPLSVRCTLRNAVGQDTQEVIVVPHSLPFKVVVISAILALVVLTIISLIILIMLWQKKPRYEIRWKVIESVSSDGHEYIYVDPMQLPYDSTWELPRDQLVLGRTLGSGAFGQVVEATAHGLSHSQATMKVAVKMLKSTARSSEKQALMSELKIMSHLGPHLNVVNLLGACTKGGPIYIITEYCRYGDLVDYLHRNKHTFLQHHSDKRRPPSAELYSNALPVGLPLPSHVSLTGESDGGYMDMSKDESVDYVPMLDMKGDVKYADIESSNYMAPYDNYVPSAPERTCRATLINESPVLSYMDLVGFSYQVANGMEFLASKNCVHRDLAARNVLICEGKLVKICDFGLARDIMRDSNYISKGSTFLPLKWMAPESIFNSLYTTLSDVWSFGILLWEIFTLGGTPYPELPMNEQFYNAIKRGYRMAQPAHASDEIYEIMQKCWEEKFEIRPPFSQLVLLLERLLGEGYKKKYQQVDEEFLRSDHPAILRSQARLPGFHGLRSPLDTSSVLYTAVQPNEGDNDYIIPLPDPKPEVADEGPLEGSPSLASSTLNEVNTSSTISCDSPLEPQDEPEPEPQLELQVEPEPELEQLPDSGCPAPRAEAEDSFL

For `C=CC(=O)N[C@@H]1Cn2c(c(-c3ccc(Oc4ccccc4)cc3)c3c(N)ncnc32)C1=C`, the Tmax [1] was 15 min, the pIC50 [2] was 6.67 and the Drug metabolism [3] was “Metabolite_Detected”. The Activity [4] was 14.8%, the Drug metabolism [5] was “Metabolite_Detected” and the Drug metabolism [6] was “Metabolite_Detected”. For the same compound, the F [7] was 18.3%, the pIC50 [8] was 7.82 and the Activity [9] was 27.6%. The Activity [10] was “Dose-dependent effect”, the Activity [11] was 17.32% and the Activity [12] was “Non-Toxic”. The Drug metabolism [13] was “Metabolite_Detected”, the Drug metabolism [14] was “Metabolite_Detected” and the Vdss [15] was 1.3 L/kg. For the same compound, the Activity [16] was “Active”, the Drug metabolism [17] was “Metabolite_Detected” and the Drug metabolism [18] was “Metabolite_Detected”. For the same compound, the pIC50 [19] was 7.80 and the Activity [20] was 25.22%.
